Where “and” joins values, the source holds several entries; their conditions need not be identical. Equal values may be shown once. Entries after “also recorded” stand apart in the source; their conditions may differ. Read-outs that look alike come from different tables or passages of the source.
Tests used:
recombinant human MAO-B [1] = biological target: T1, recombinant human MAO-B (Homo sapiens, UniProt P27338); test: biochemical; type: biochemical
T1 sequence (P27338 1-520): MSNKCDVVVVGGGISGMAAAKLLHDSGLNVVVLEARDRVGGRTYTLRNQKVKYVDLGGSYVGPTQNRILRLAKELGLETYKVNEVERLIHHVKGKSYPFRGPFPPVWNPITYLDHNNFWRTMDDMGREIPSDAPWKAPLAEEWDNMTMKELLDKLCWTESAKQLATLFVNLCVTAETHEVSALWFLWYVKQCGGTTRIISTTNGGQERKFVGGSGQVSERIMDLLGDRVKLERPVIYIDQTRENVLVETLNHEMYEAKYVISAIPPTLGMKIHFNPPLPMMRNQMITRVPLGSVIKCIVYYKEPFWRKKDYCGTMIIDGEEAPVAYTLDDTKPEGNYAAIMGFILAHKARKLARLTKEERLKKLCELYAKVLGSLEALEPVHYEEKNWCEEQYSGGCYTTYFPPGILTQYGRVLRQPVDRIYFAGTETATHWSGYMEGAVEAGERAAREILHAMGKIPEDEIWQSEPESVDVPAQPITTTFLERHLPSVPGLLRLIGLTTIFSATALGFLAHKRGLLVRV

[2] = Solubility observation at the concentrations tested; details: at the concentrations tested in the MAO assays
[3] = cited from earlier work
recombinant human MAO-A = biological target: T2, recombinant human MAO-A (Homo sapiens, UniProt P21397); test: Fluorometric kynuramine deamination assay, recombinant human MAO-A inhibition; type: biochemical
T2 sequence (P21397 1-527): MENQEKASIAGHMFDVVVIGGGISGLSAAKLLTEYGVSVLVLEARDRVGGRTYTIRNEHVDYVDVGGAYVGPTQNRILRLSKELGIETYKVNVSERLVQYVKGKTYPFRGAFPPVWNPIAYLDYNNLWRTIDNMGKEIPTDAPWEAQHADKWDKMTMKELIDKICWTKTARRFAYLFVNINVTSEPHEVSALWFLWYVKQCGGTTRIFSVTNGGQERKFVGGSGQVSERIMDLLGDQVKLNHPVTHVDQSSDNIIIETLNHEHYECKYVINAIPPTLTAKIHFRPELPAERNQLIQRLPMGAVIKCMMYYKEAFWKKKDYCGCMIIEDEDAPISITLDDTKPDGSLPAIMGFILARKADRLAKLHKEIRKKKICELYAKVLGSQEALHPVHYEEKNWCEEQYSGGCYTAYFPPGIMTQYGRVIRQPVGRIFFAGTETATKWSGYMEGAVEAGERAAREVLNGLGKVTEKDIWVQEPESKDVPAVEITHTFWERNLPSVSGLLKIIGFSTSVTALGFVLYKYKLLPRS

recombinant human MAO-B [4] = biological target: T1, recombinant human MAO-B; type: biochemical
recombinant human MAO-B [5] = biological target: T1, recombinant human MAO-B; type: biochemical; remark: listed apart in the source
recombinant human MAO-B [6] = biological target: T1, recombinant human MAO-B; type: binding
[7] = tested on: MAO activity in Neuroscreen-1 (NS-1) cells; test: MAO activity in lysates of treated Neuroscreen-1; type: cell-based, rat; details: deprenyl 1.0 μM, 12 hours
How it was run: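 NS-1 cells (rat PC12 subclone) in suspension culture were treated for 12 hours with test compound (100 µM), a selective MAO-B inhibitor reference (1.0 µM) or ethanol, alongside untreated controls. Lysates were prepared from the cells. MAO activity in the lysates was measured by fluorometric kynuramine deamination, with kynuramine at 80 µM for MAO-A and 50 µM for MAO-B.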

[8] = read-out: MAO-B IC50 (μM) ± S.D., kynuramine 50 μM, test compounds 0.01 to 100 μM, mean ± S.D. of triplicate

Molecule: CCCCC/C=C\C/C=C\C/C=C\C/C=C\CCCC(=O)N[C@H](C)CO [(R)-(+)-Methanandamide]
- IC50 (recombinant human MAO-B [1]; [8]): 51.1 ± 1.3 µM
- solubility issues [2]: did not show any solubility issues

Molecule: CCCCC/C=C\C/C=C\C/C=C\C/C=C\CCCC(=O)NCC(=O)O [NA-glycine, N-arachidonyl-glycine]
- critical micellar concentration (CMC) ([3]; ref 48): > 100 µM

Molecule: CCCCC/C=C\C/C=C\C/C=C\C/C=C\CCCC(=O)NCCO [Anandamide]
- IC50 (recombinant human MAO-A): > 100 µM
- IC50 (recombinant human MAO-B [1]): 40 ± 4.6 µM

Molecule: CCCCC/C=C\C/C=C\C/C=C\C/C=C\CCCCO [arachidonoyl alcohol]
- critical micellar concentration (CMC) ([3]; ref 46): 30 µM

Molecule: CCCCC/C=C\C/C=C\C/C=C\C/C=C\CCCC(=O)OCCN [Virodhamine]
- inhibition of MAO-B after pre-incubation (recombinant human MAO-B [4]; 0.25 μM virodhamine, pre-incubation 0-15 min): 55-70%
- time dependence of MAO-B inhibition (recombinant human MAO-B [4]; pre-incubation 0-15 min, virodhamine 2.5 μM, deprenyl 0.100 μM): time-dependent
- inhibition of the enzyme activity at the concentration chosen (recombinant human MAO-B [4]; virodhamine 2.5 μM): > 60%
- fold greater inhibition of MAO-B compared to MAO-A (recombinant human MAO-B [1]; ratio of IC50 MAO-A / MAO-B): ~ 55 fold and > 54 fold
- IC50 (recombinant human MAO-B [1]; [8]): 0.71 ± 0.04 µM
- MAO-B Type of Inhibition (recombinant human MAO-B [5]; Lineweaver-Burk analysis and dialysis): mixed mechanism/irreversible binding; also recorded: mixed enzyme inhibition mechanism
- Ki (recombinant human MAO-B [5]; read-out: MAO-B Ki (μM) ± S.D., kynuramine 1.90 to 500 μM, mean ± S.D. of triplicate): 0.258 ± 0.037 µM
- nature of binding with MAO-B (reversibility) (recombinant human MAO-B [6]; equilibrium dialysis overnight): irreversible
- enzyme activity recovered after overnight dialysis (recombinant human MAO-B [6]; virodhamine 10.0 μM, 20 min at 37 °C, dialysis 14-16 h at 4 °C): 2.644 ± 0.450%
- inhibition of catalytic activity before dialysis (recombinant human MAO-B [6]; virodhamine 10.0 μM, 20 min incubation): almost complete inhibition

Molecule: CCCCC/C=C\C/C=C\C/C=C\C/C=C\CCCC(=O)O [arachidonic acid]
- critical micellar concentration (CMC) ([3]; ref 46): 73 µM
- critical micellar concentration (CMC) ([3]; ref 47): ~ 30 μM

Molecule: CCCCC/C=C\C/C=C\C/C=C\C/C=C\CCCCOC(CO)CO [Noladin ether]
- IC50 (recombinant human MAO-B [1]; [8]): 18.2 ± 1.45 µM
- solubility issues [2]: did not show any solubility issues

Molecule: CCCCC/C=C\C/C=C\C/C=C\C/C=C\CCCC(=O)OC(CO)CO [2-AG, 2-arachidonoylglycerol]
- IC50 (recombinant human MAO-A): > 100 µM
- IC50 (recombinant human MAO-B [1]): 50.5 ± 0.515 µM
- critical micellar concentration (CMC) ([3]; ref 48): 4.2 ± 0.5 µM
- solubility issues [2]: did not show any solubility issues

Molecule: R-(−)-deprenyl hydrochloride
- inhibition of MAO activity in NS-1 cells [7]: > 90%

Molecule: CCCCCCCC/C=C\CCCCCCCC(=O)NCCO [Oleylethanolamide]
- MAO-A IC50 (μM) ± S.D. (recombinant human MAO-A; kynuramine 80 μM, test compounds 0.01 to 100 μM, mean ± S.D. of triplicate): no activity
- MAO-B IC50 (μM) ± S.D. (recombinant human MAO-B [1]; kynuramine 50 μM, test compounds 0.01 to 100 μM, mean ± S.D. of triplicate): no activity
- IC50 (recombinant human MAO-B [1]; [8]): > 100 µM

Reference: article PMC6298601 (Biochemical pharmacology, 2018)
